Laboratory results as given in ChEMBL document CHEMBL1148462, “A novel class of phosphonate nucleosides. 9-[(1-phosphonomethoxycyclopropyl)methyl]guanine as a potent and selective anti-HBV agent” (J Med Chem, 2004).

Tests used:
[1] = tested on: HepG2; test: Cytotoxic activity in HepG2 2.2.15 cell line; assay type: functional; details: Homo sapiens
[2] = tested on: HepG2; test: (§1) Compound tested for anti-HBV (hepatitis B virus) activity in HepG2 2.2.15 cell line; assay type: functional, cell-based; details: Homo sapiens
Outline: (§2)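 HBV-producing HepG2 2.2.15 cells cultured in DMEM/10% FBS with 400 μg/mL G418, seeded at 1.5 × 10⁴ cells/well and grown 2 days to 80–90% confluence. Medium then switched to 2% FBS. Compounds at 0–100 μM (fivefold steps) added every other day for 9 days. Day-10 supernatant boiled, serially diluted and HBV DNA quantified by TaqMan real-time PCR (40 cycles) to derive EC50.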

[3] = tested on: HepG2; test: as §1; assay type: functional; details: Homo sapiens; outline: as §2
[4] = Oral bioavailability in rat; assay type: ADME, organism-based; details: in vivo
[5] = tested on: Human immunodeficiency virus 1; test: Concentration required for inhibition of replication of human immunodeficiency virus (HIV-1); assay type: functional
[6] = tested on: Human alphaherpesvirus 1; test: […] of herpes simplex virus (HSV-1)

Row | Structure (SMILES) | CC50 [1] [µM] | EC50 [2] [µM] | EC80 [3] [µM] | bioavailability [4] [%] | Inhibition [5] [µM] | Inhibition [6] [µM]
1 | CCNc1nc(N)nc2c1ncn2CC1(OCP(=O)(O)O)CC1 | > 1000 | > 30 |  |  |  | 
2 | CCOc1nc(N)nc2c1ncn2CC1(OCP(=O)(O)O)CC1 | > 1000 | 0.5 | 3 |  |  | 
3 | Nc1ncnc2c1ncn2CC1(OCP(=O)(O)O)CC1 | > 1000 | 8 |  |  |  | 
4 | Cc1cn(CC2(OCP(=O)(O)O)CC2)c(=O)[nH]c1=O | > 1000 | > 30 |  |  |  | 
5 | Nc1nc(Cl)c2ncn(CC3(OCP(=O)(O)O)CC3)c2n1 | > 1000 | 1.5 | 7.5 |  |  | 
6 | Cc1nc(N)nc2c1ncn2CC1(OCP(=O)(O)O)CC1 | > 1000 | 8 |  |  |  | 
7 | Nc1ncnc2c1ncn2CCOCP(=O)(O)O [ADEFOVIR] |  | 2 | 44 |  |  | 
8 | Nc1ncc2ncn(CC3(OCP(=O)(O)O)CC3)c2n1 [BESIFOVIR] | > 1000 | 4 |  | > 5 |  | 
9 | Nc1nc(O)c2ncn(CC3(OCP(=O)(O)O)CC3)c2n1 [LB80317] | > 1000 | 0.5 | 2.3 |  | > 30 | > 30
